Source: ChEMBL document CHEMBL1255409, “In vitro activity of ceftaroline against 623 diverse strains of anaerobic bacteria” (2010)
Values after ≈ are worked out from the molar mass of the structure shown.

Legend:
Assay type in all cases: functional
[1] = tested on: Peptoniphilus harei; assay: Antimicrobial activity against Peptoniphilus harei under anaerobic conditions after 44 hrs by CLSI-M11-47 protocol based agar dilution method
Procedure, shortened: (§1)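 Clinical isolates were stored at −70°C in 20% skim milk and identified phenotypically or by partial 16S rRNA sequencing. Each strain was subcultured twice from frozen stock. Cell paste from 48-h cultures was suspended in brucella broth to a 0.5 McFarland standard. About 10^5 CFU per spot were applied by Steers replicator to agar dilution plates prepared on the day of testing. Plates were incubated 44 h at 37°C in an anaerobic chamber. MIC was taken as the lowest concentration giving complete inhibition or marked reduction of growth versus the drug-free control.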

[2] = tested on: Fusobacterium nucleatum; assay: Antimicrobial activity against Fusobacterium nucleatum under anaerobic conditions after 44 hrs by CLSI-M11-47 protocol based agar dilution method; procedure, shortened: as §1
[3] = tested on: Clostridioides difficile; assay: Antimicrobial activity against Clostridium difficile under anaerobic conditions after 44 hrs by CLSI-M11-47 protocol based agar dilution method
Procedure, shortened: (§2)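 Reference agar dilution per CLSI M11-A7 with plates made on test day. Clinical isolates were stored at −70°C in 20% skim milk, subcultured twice, and 48-h cell paste was suspended in brucella broth to 0.5 McFarland. About 10^5 CFU/spot was applied with a Steers replicator. Plates were incubated 44 h at 37°C anaerobically. MIC was the lowest concentration giving complete inhibition or marked growth reduction versus the drug-free control.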

[4] = tested on: Peptostreptococcus anaerobius; assay: Antimicrobial activity against Peptostreptococcus anaerobius under anaerobic conditions after 44 hrs by CLSI-M11-47 protocol based agar dilution method; procedure, shortened: as §1
[5] = tested on: Clostridium cadaveris; assay: Antimicrobial activity against Clostridium cadaveris under anaerobic conditions after 44 hrs by CLSI-M11-47 protocol based agar dilution method; procedure, shortened: as §2
[6] = tested on: Slackia exigua; assay: Antimicrobial activity against Slackia exigua under anaerobic conditions after 44 hrs by CLSI-M11-47 protocol based agar dilution method; procedure, shortened: as §1
[7] = tested on: Anaerococcus prevotii; assay: Antimicrobial activity against Anaerococcus prevotii under anaerobic conditions after 44 hrs by CLSI-M11-47 protocol based agar dilution method; procedure, shortened: as §2
[8] = tested on: Clostridium tertium; assay: Antimicrobial activity against Clostridium tertium under anaerobic conditions after 44 hrs by CLSI-M11-47 protocol based agar dilution method; procedure, shortened: as §2
[9] = tested on: Hoylesella loescheii; assay: Antimicrobial activity against Prevotella loescheii under anaerobic conditions after 44 hrs by CLSI-M11-47 protocol based agar dilution method; procedure, shortened: as §1
[10] = tested on: Prevotella denticola; assay: Antimicrobial activity against Prevotella denticola under anaerobic conditions after 44 hrs by CLSI-M11-47 protocol based agar dilution method; procedure, shortened: as §1
[11] = tested on: Anaerococcus murdochii; assay: Antimicrobial activity against Anaerococcus murdochii under anaerobic conditions after 44 hrs by CLSI-M11-47 protocol based agar dilution method; procedure, shortened: as §2
[12] = tested on: Actinomyces turicensis; assay: Antimicrobial activity against Actinomyces turicensis under anaerobic conditions after 44 hrs by CLSI-M11-47 protocol based agar dilution method; conditions: Schaalia turicensis; procedure, shortened: as §2
[13] = tested on: Cutibacterium acnes; assay: Antimicrobial activity against Propionibacterium acnes under anaerobic conditions after 44 hrs by CLSI-M11-47 protocol based agar dilution method; procedure, shortened: as §1
[14] = tested on: Clostridium glycolicum; assay: Antimicrobial activity against Clostridium glycolicum under anaerobic conditions after 44 hrs by CLSI-M11-47 protocol based agar dilution method; conditions: Terrisporobacter glycolicus; procedure, shortened: as §2
[15] = tested on: Collinsella aerofaciens; assay: Antimicrobial activity against Colinsella aerofaciens under anaerobic conditions after 44 hrs by CLSI-M11-47 protocol based agar dilution method; procedure, shortened: as §2
[16] = tested on: Mogibacterium timidum; assay: Antimicrobial activity against Mogibacterium timidum under anaerobic conditions after 44 hrs by CLSI-M11-47 protocol based agar dilution method; procedure, shortened: as §1
[17] = tested on: Schaalia meyeri; assay: Antimicrobial activity against Actinomyces meyeri under anaerobic conditions after 44 hrs by CLSI-M11-47 protocol based agar dilution method; procedure, shortened: as §2
[18] = tested on: Eubacterium contortum; assay: Antimicrobial activity against Eubacterium contortum under anaerobic conditions after 44 hrs by CLSI-M11-47 protocol based agar dilution method; conditions: Faecalicatena contorta; procedure, shortened: as §2
[19] = tested on: Phocaeicola vulgatus; assay: Antimicrobial activity against Bacteroides vulgatus under anaerobic conditions after 44 hrs by CLSI-M11-47 protocol based agar dilution method; procedure, shortened: as §2
[20] = tested on: Atopobium parvulum; assay: Antimicrobial activity against Atopobium parvulum under anaerobic conditions after 44 hrs by CLSI-M11-47 protocol based agar dilution method; conditions: Lancefieldella parvula; procedure, shortened: as §2
[21] = tested on: Prevotella bergensis; assay: Antimicrobial activity against Prevotella bergensis under anaerobic conditions after 44 hrs by CLSI-M11-47 protocol based agar dilution method; conditions: Hallella bergensis; procedure, shortened: as §1

CCC[C@@H]1C[C@@H](C(=O)N[C@@H]([C@H]2O[C@H](SC)[C@H](O)[C@@H](O)[C@H]2O)[C@H](C)Cl)N(C)C1 [CLINDAMYCIN]
MIC50 [1]: 0.125 µg/mL (≈ 0.294 µM) | MIC90 [1]: 64 µg/mL (≈ 151 µM) | MIC50 [2]: 0.06 µg/mL (≈ 0.141 µM) | MIC90 [2]: 0.06 µg/mL (≈ 0.141 µM) | MIC50 [3]: 2 µg/mL (≈ 4.71 µM) | MIC90 [3]: 128 µg/mL (≈ 301 µM) | MIC50 [4]: ≤ 0.03 µg/mL | MIC90 [4]: 0.25 µg/mL (≈ 0.588 µM) | MIC50 [5]: 2 µg/mL (≈ 4.71 µM) | MIC90 [5]: 128 µg/mL (≈ 301 µM) | MIC50 [6]: 0.06 µg/mL (≈ 0.141 µM) | MIC90 [6]: 2 µg/mL (≈ 4.71 µM) | MIC50 [7]: 0.5 µg/mL (≈ 1.18 µM) | MIC90 [7]: 128 µg/mL (≈ 301 µM) | MIC50 [8]: 2 µg/mL (≈ 4.71 µM) | MIC90 [8]: 128 µg/mL (≈ 301 µM) | MIC50 [9]: ≤ 0.03 µg/mL | MIC90 [9]: 128 µg/mL (≈ 301 µM) | MIC50 [10]: ≤ 0.03 µg/mL | MIC90 [10]: 128 µg/mL (≈ 301 µM) | MIC50 [11]: 0.125 µg/mL (≈ 0.294 µM) | MIC90 [11]: 64 µg/mL (≈ 151 µM) | MIC50 [12]: 0.06 µg/mL (≈ 0.141 µM) | MIC90 [12]: 128 µg/mL (≈ 301 µM) | MIC50 [13]: 0.125 µg/mL (≈ 0.294 µM) | MIC90 [13]: 0.125 µg/mL (≈ 0.294 µM) | MIC50 [14]: 2 µg/mL (≈ 4.71 µM) | MIC90 [14]: 128 µg/mL (≈ 301 µM) | MIC50 [15]: 0.06 µg/mL (≈ 0.141 µM) | MIC90 [15]: 2 µg/mL (≈ 4.71 µM) | MIC50 [16]: 0.06 µg/mL (≈ 0.141 µM) | MIC90 [16]: 2 µg/mL (≈ 4.71 µM) | MIC50 [17]: 0.06 µg/mL (≈ 0.141 µM) | MIC90 [17]: 128 µg/mL (≈ 301 µM) | MIC50 [18]: 0.06 µg/mL (≈ 0.141 µM) | MIC90 [18]: 2 µg/mL (≈ 4.71 µM) | MIC50 [19]: 4 µg/mL (≈ 9.41 µM) | MIC90 [19]: > 128 µg/mL | MIC50 [20]: 0.06 µg/mL (≈ 0.141 µM) | MIC90 [20]: 2 µg/mL (≈ 4.71 µM) | MIC50 [21]: ≤ 0.03 µg/mL | MIC90 [21]: 128 µg/mL (≈ 301 µM)

Cc1ncc([N+](=O)[O-])n1CCO [METRONIDAZOLE]
MIC50 [1]: 1 µg/mL (≈ 5.84 µM) | MIC90 [1]: 4 µg/mL (≈ 23.4 µM) | MIC50 [2]: ≤ 0.03 µg/mL | MIC90 [2]: 0.25 µg/mL (≈ 1.46 µM) | MIC50 [3]: 0.5 µg/mL (≈ 2.92 µM) | MIC90 [3]: 4 µg/mL (≈ 23.4 µM) | MIC50 [4]: 0.5 µg/mL (≈ 2.92 µM) | MIC90 [4]: 1 µg/mL (≈ 5.84 µM) | MIC50 [5]: 0.5 µg/mL (≈ 2.92 µM) | MIC90 [5]: 4 µg/mL (≈ 23.4 µM) | MIC50 [6]: 0.5 µg/mL (≈ 2.92 µM) | MIC90 [6]: 1 µg/mL (≈ 5.84 µM) | MIC50 [7]: 1 µg/mL (≈ 5.84 µM) | MIC90 [7]: 2 µg/mL (≈ 11.7 µM) | MIC50 [8]: 0.5 µg/mL (≈ 2.92 µM) | MIC90 [8]: 4 µg/mL (≈ 23.4 µM) | MIC50 [9]: 0.5 µg/mL (≈ 2.92 µM) | MIC90 [9]: 2 µg/mL (≈ 11.7 µM) | MIC50 [10]: 0.5 µg/mL (≈ 2.92 µM) | MIC90 [10]: 2 µg/mL (≈ 11.7 µM) | MIC50 [11]: 1 µg/mL (≈ 5.84 µM) | MIC90 [11]: 4 µg/mL (≈ 23.4 µM) | MIC50 [12]: > 32 µg/mL | MIC90 [12]: > 32 µg/mL | MIC50 [13]: > 32 µg/mL | MIC90 [13]: > 32 µg/mL | MIC50 [14]: 0.5 µg/mL (≈ 2.92 µM) | MIC90 [14]: 4 µg/mL (≈ 23.4 µM) | MIC50 [15]: 0.5 µg/mL (≈ 2.92 µM) | MIC90 [15]: 1 µg/mL (≈ 5.84 µM) | MIC50 [16]: 0.5 µg/mL (≈ 2.92 µM) | MIC90 [16]: 1 µg/mL (≈ 5.84 µM) | MIC50 [17]: > 32 µg/mL | MIC90 [17]: > 32 µg/mL | MIC50 [18]: 0.5 µg/mL (≈ 2.92 µM) | MIC90 [18]: 1 µg/mL (≈ 5.84 µM) | MIC50 [19]: 1 µg/mL (≈ 5.84 µM) | MIC90 [19]: 2 µg/mL (≈ 11.7 µM) | MIC50 [20]: 0.5 µg/mL (≈ 2.92 µM) | MIC90 [20]: 1 µg/mL (≈ 5.84 µM) | MIC50 [21]: 0.5 µg/mL (≈ 2.92 µM) | MIC90 [21]: 2 µg/mL (≈ 11.7 µM)
